Article PMC8969127 (Molecular Pharmacology, 2022)
“Also recorded” adds a separate entry of the source. Where two headings read alike, the source gives them in different places.

Tests used:
[1] = target: T1, CatSper (Homo sapiens, UniProt Q7RTX7+Q86XQ3+Q8NEC5+Q96P56); test: Activator concentration-response curves in the presence of increasing inhibitor; type: cell-based
Procedure, shortened: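 Washed human donor sperm in low pH/low K+ buffer (pH 6.7) were loaded with 10 µM Fluo-4-AM plus 1 mM probenecid, 30 min, room temperature, dark. FLIPR read: ex 470–495/em 515–575 nm. Activator concentration-response curves were run with increasing concentrations of competitive antagonist, added 2 min before the activator. Activator EC50 values were taken from maximal peak height (four-parameter fit). pKB came from Schild regression.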

[2] = target: T1, CatSper; type: cell-based; settings: for IC50: human sperm
[3] = tested on: human sperm; test: Computer-assisted sperm analysis; type: cell-based; settings: CASA, human sperm, up to 30 µM
Procedure, shortened: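 Donor semen was liquefied ≥40 min at 37 °C, then swim-up in HAM's F10 for 1 h at 37 °C, 5% CO2. Cells were adjusted to 10x10^6/mL and capacitated in HAM's F10 with 5% BSA and 15 mM NaHCO3 at 37 °C, 5% CO2, with test compound or DMSO. HAM was induced with 100 nM progesterone or 100 nM PGE1. CASA at 37 °C used ≥10 fields, ≥200 cells. Motility classes came from VAP/VSL/VCL-derived LIN and STR, normalized to vehicle controls, ≥3 experiments.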

[4] = target: T1, CatSper; test: Human sperm calcium influx assay, activation; type: cell-based; settings: for effect on [Ca2+]i as activator: concentrations up to 10 µM; for Emax: read-out: Emax, %, Steroid Alone
Procedure, shortened: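 Semen from healthy donors was liquefied at 37 °C, washed twice in low pH/low K+ buffer (pH 6.7, 0.2 mM CaCl2), then loaded with 10 µM Fluo-4-AM plus 1 mM probenecid, 30 min, room temperature, dark. On FLIPR, buffer was added first, then openers 2 min later. Fluorescence was read for 7 min at 2-s intervals. EC50 came from 8-point, 3-fold dilutions in duplicate, peak height, four-parameter fit. Emax is relative to 3 µM progesterone. Activators were retested with 30 µM mibefradil.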

[5] = target: T1, CatSper; settings: read-out: EC50, patch-clamp electrophysiology; ref Lishko et al., 2011; cited from earlier work
[6] = target: T1, CatSper; settings: read-out: EC50, rapid-mixing calcium fluorimetry; ref Strunker et al., 2011; cited from earlier work
[7] = Schild pKB, opener PGE1, mean ± standard error
[8] = Schild pKB, opener PROG, mean ± standard error
[9] = Schild pKB, opener l-Sirenin, mean ± standard error
[10] = average pKB, Schild analysis, averaged across the activators, PROG, PGE1 and l-sirenin, mean ±SD
[11] = KB, Leff-Dougall analysis, averaged across the activators, PROG, PGE1 and l-sirenin
[12] = Leff-Dougall pKB, opener PGE1, from IC50, mean ± SD
[13] = Leff-Dougall pKB, opener PROG, from IC50, mean ± SD
[14] = Leff-Dougall pKB, opener l-Sirenin, from IC50, mean ± SD
[15] = pIC50, inhibition of PGE1-induced calcium influx, opener 10 nM PGE1 (EC80), mean ±SD
[16] = pIC50, inhibition of l-sirenin-induced calcium influx, opener 3 µM l-sirenin (EC80), mean ±SD
[17] = pEC50, calcium influx, Steroid Alone, human sperm, mean ±SD

Kb [1, 7] [µM] | Kb [1, 8] [µM] | Kb [1, 9] [µM] | Kb [1, 10] [µM] | Kb [2, 11] [µM] | Kb [2, 12] [µM] | Kb [2, 13] [µM] | Kb [2, 14] [µM] | IC50 [2, 15] [µM] | IC50 [2, 16] [µM] | EC50 [4, 17] [µM] | Emax [4] [%] | SMILES | effect on total and progressive sperm motility [3] | effect on [Ca2+]i as activator [4] | other results
724 | 4.17 | 15.1 | 36.3 | 5.1 | 6.03 | 3.47 | 6.46 | 57.5 | 61.7 | – | – | C[C@]12CCC(=O)C=C1CC[C@@H]1[C@@H]2[C@@H](O)C[C@]2(C=O)[C@@H](C(=O)CO)CC[C@@H]12 [compound 6, aldosterone] | no significant effect | did not increase [Ca^2+]i; also recorded: negligible activity | –
– | – | – | – | – | – | – | – | – | – | 0.00372 | 111 | CC(=O)[C@H]1CC[C@H]2[C@@H]3CCC4=CC(=O)CC[C@]4(C)[C@H]3CC[C@]12C [compound 1, progesterone] | – | – | EC50 [5]: 0.0077 µM; EC50 ([4]; EC50, increase of [Ca2+]i in human sperm): 0.0037 µM; time at which the calcium signal peaked ([4]; then decayed slowly for up to 300 seconds): ~100 s; EC50 [6]: 0.042 µM
4.17 | 0.646 | 6.03 | 2.51 | 1.6 | 1 | 0.692 | 6.31 | 9.77 | 6.17 | > 10 | 17 | CC(=O)O[C@]1(C(C)=O)CC[C@H]2[C@@H]3C[C@H](C)C4=CC(=O)CC[C@]4(C)[C@H]3CC[C@@]21C [compound 4, medroxyprogesterone acetate] | reduced total and progressive motility at 30 µM but not at lower concentrations | – | Kb ([2]; mean pKB, Leff-Dougall analysis, averaged across the activators, PROG, PGE1 and l-sirenin, mean ±SD): 1.66 µM; effect on [Ca2+]i as activator ([4]; listed as MPA): little effect on [Ca^2+]i; also recorded: negligible activity

SMILES | Kb [1, 7] [µM] | Kb [1, 8] [µM] | Kb [1, 9] [µM] | Kb [1, 10] [µM] | Kb [2, 11] [µM] | Kb [2, 12] [µM] | Kb [2, 13] [µM] | Kb [2, 14] [µM] | IC50 [2, 15] [µM] | IC50 [2, 16] [µM] | EC50 [4, 17] [µM] | Emax [4] [%] | effect on total and progressive sperm motility [3] | effect on [Ca2+]i as activator [4] | other results
C#C[C@]1(O)CC[C@H]2[C@@H]3CCC4=CC(=O)CC[C@@H]4[C@H]3CC[C@@]21CC [compound 5, levonorgestrel] | 437 | 0.158 | 56.2 | 15.8 | 4.5 | 3.16 | 3.39 | 8.51 | 30.2 | 81.3 | – | 15 | no significant effect | negligible activity | EC50 [4]: > 10 µM
